# TRPC4 block: inhibitors of mouse TRPC4 channel, primary screen, Fluo4 calcium, HEK293 TRPC4beta/mu-opioid cells; 300,000 tested, 0.39% active; DAMGO-evoked Fluo4 calcium flux; stronger effect = lower value; AID 2247, 2010; B-score at 10 µM; Short transient receptor potential channel 4 (Mus musculus), Q9QUQ5;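 active means B-score over 3 SD under the library average, no early fluorescence shift, positive overall ratio signal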
#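 Assay system: HEK293 cells with stable TRPC4beta plus mu-opioid receptor expression. Dosing: single dose. Measured by: Fluo4 Ca2+ flux fluorescence. Also added: DAMGO in two steps, submaximal then maximal. Read-out: B score from integrated Fluo4 fluorescence ratio.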
# TRPC4 act: activators of mouse TRPC4 channel, primary screen, Fluo4 calcium, HEK293 TRPC4beta/mu-opioid cells | Fluo4 calcium fluorescence; stronger effect = higher value | B-score at 10 µM | 310,000 tested, 0.49% active;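 active means B-score above 5 SD of library B-scores, and initial fluorescence ratio not above library mean plus 5 SD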;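 further: positive B-score marks a calcium rise read as TRPC4 activation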
#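 System – HEK293 cells stably co-expressing mouse TRPC4beta and mu-opioid receptor · Signal – Fluo4 calcium-sensitive dye fluorescence, kinetic, 1 Hz baseline · Benchmarks – buffer (low) and maximal DAMGO (high) · Read-out – B score of integrated fluorescence ratio per well · Incubation – dye loading 45 min room temperature, 110 s kinetic read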
# TRPC6 act: mouse TRPC6 channel activators, primary screen, cell-based, HEK293, membrane potential dye; HEK293-TRPC6 membrane potential dye fluorescence; stronger effect = higher value; B-score at 10 µM; 310,000 tested, 0.13% active;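 active means B-score of the integrated fluorescence ratio above library mean plus 3 SD, and starting fluorescence ratio within library mean plus 5 SD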;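 further: higher score means more depolarization so channel activation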
# Target sequence (Q61143 whole entry, looked up): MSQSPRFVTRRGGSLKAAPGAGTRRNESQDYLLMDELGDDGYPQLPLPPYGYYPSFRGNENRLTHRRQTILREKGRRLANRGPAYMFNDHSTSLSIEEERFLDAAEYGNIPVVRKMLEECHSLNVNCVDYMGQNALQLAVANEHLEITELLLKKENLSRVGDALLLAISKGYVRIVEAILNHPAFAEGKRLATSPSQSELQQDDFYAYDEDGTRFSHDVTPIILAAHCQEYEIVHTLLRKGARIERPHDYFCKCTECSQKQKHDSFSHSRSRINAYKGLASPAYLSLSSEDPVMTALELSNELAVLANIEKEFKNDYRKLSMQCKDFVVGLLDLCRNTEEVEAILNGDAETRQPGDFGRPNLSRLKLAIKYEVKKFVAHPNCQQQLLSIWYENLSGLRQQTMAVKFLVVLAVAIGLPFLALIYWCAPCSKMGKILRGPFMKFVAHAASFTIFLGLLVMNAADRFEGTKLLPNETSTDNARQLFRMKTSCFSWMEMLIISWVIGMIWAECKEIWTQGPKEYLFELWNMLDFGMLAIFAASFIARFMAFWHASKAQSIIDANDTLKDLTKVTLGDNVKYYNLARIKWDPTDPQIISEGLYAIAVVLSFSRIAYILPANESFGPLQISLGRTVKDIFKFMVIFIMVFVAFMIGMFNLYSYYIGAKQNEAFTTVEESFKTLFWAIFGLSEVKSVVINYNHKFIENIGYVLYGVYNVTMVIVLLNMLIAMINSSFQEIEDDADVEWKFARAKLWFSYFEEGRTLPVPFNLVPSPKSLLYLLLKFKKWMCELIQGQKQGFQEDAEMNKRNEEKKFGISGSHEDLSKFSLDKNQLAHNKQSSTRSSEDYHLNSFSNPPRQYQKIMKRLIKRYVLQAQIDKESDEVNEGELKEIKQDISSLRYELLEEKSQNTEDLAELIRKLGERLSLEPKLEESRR
# TRPC4 PAM: positive allosteric modulators of TRPC4, primary screen, cell-based, mouse TRPC4beta, HEK293 mu-opioid, Fluo-4 calcium; Short transient receptor potential channel 4 (Mus musculus), Q9QUQ5; DAMGO EC20, Fluo-4 Ca2+ flux; stronger effect = higher value; B-score at 10 µM; 310,000 tested, 0.42% active; AID 2227, 2009;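 active means B-score of calcium response area above 5 SD of library B-scores, with initial fluorescence ratio within 5 SD of library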;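 further: B-score of integrated fluorescence ratio over time as area under calcium response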
# TRPC6 inh: mouse TRPC6 channel inhibitors, primary screen, cell-based, HEK293, membrane potential dye. Short transient receptor potential channel 6 (Mus musculus), Q61143. AID 2553, 2010. 310,000 tested, 1.1% active. B-score at 10 µM. ACh-evoked depolarization; stronger effect = lower value;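 active means B-score under library mean minus 3 SD, initial fluorescence not abnormally high, positive integrated signal ratio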;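 further: B-score derived from integrated fluorescence ratio over the kinetic read; more negative B-score means stronger inhibition of depolarization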
# TRPC4 sel inh 2: second selectivity test of TRPC6 inhibitors: effect on mouse TRPC4; shares compounds with TRPC6 inh; HEK293 TRPC4/MOR, membrane potential dye fluorescence; channel activated by saturating DAMGO dose; inhibition, % at 10 µM; 920 tested, 42% active; AID 2776;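 active means compounds whose fluorescence signal differed from control wells by over 3 SD, either direction, in both duplicate plates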
# TRPC4 spec: mouse TRPC4 modulation by TRPC6 hits, confirmation, selectivity assay for TRPC6 inhibitor project, cell-based, HEK293 TRPC4/mu-opioid, membrane potential dye | membrane potential fluorescence | activity change, negative = inhibition, % at 10 µM | shares compounds with TRPC6 inh | 920 tested, 61% active;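 active means rise or fall in signal beyond 3 SD of buffer-only wells in both replicate plates, either sign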;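 further: integrated kinetic ratio of fluorescence range over baseline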
# HEK293 MPD ctr 2-1: nonspecific membrane potential effects, parental HEK293, confirmation, counter-screen for TRPC6 inhibitor project, cell-based, second counter screen; shares compounds with TRPC6 inh; parental HEK293 membrane potential dye fluorescence; maximal acetylcholine challenge after compound addition; signal change vs control, % at 10 µM; 920 tested, 31% active; AID 2779, 2010;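 active means membrane potential signal moving either way by over 3 SD of the maximum-effect control, in both duplicate plates, meaning non-specific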
# HEK293 MPD ctr-1: membrane potential modulation in parental HEK293, confirmation, counter-screen for TRPC6 inhibitor project, cell-based; shares compounds with TRPC6 inh; parental HEK293 membrane potential dye fluorescence; membrane potential signal change, % at 10 µM; 920 tested, 60% active; AID 2780, 2010;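 active means membrane potential signal shifting up or down by more than 3 SD of buffer-only wells, on both duplicate plates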
# HEK293 MPD ctr-2: parental HEK293 membrane potential modulation, confirmation, counter-screen for TRPC6 modulator project, cell-based | shares compounds with TRPC6 inh | membrane potential dye fluorescence | membrane potential signal change, % at 10 µM | 2,400 tested, 51% active | AID 488924, 2010;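 active means membrane potential signal moves up or down beyond 5 SD from buffer-only wells, on both duplicate plates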
# HEK293 MPD ctr 2-2: parental HEK293 nonspecific activity of TRPC6 modulators, second screen; shares compounds with TRPC6 inh; membrane potential dye fluorescence; after compound, maximal acetylcholine stimulation; inhibition, % at 10 µM; 2,400 tested, 14% active;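 active means membrane potential signal drops by more than 5 SD from the mean control signal, in both duplicate plates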;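 further: plate controls were acetylcholine ECmax control wells for no effect and buffer only wells for full effect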
# TRPC4/MOR mod: TRPC4 modulation by TRPC6 hit compounds, confirmation, selectivity assay for TRPC6 modulator project, cell-based, HEK293 TRPC4/mu-opioid, membrane potential dye, mouse | shares compounds with TRPC6 inh | membrane potential fluorescence | percent change from control (negative = decrease, positive = increase), % at 10 µM | 2,400 tested, 69% active | AID 488927, 2010;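 active means membrane potential signal moved up or down beyond 5 SD of buffer control wells, in both duplicate plates, actives on both sides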;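 further: plate controls were assay buffer wells for no effect and DAMGO maximal-effect wells for full effect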
# TRPC4/MOR inh 2: mouse TRPC4 off-target activity of TRPC6 modulators, second screen; shares compounds with TRPC6 inh; HEK293 TRPC4/mu-opioid, membrane potential dye fluorescence; stimulated with maximal-effect DAMGO; inhibition, % at 10 µM; 2,400 tested, 55% active;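 active means drop in membrane potential signal beyond 5 SD of the control wells in both duplicate plates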;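 further: TRPC4 counter screen for TRPC6 hits run under conditions tuned for TRPC6 not TRPC4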
# TRPC6 block conf: mouse TRPC6 channel inhibitors, confirmation, HEK293 cells, membrane potential dye, duplicate; shares compounds with TRPC6 inh; ACh-evoked depolarization; inhibition, % at 10 µM; 3,300 tested, 43% active; AID 488960, 2010;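 active means fluorescence ratio falls more than 5 SD below the full-stimulation control mean, in both duplicate runs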;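 further: integrated fluorescence ratio of peak minus minimum over baseline after agonist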
# TRPC6 act confirm: mouse TRPC6 channel activators, confirmation, HEK293 cells, membrane potential dye, duplicate; shares compounds with TRPC6 inh; HEK293-TRPC6 membrane potential dye fluorescence, FDSS; activation, % at 10 µM; 2,800 tested, 11% active; AID 488961, 2010;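 active means ratio signal rise beyond 5 SD above unstimulated control wells' mean, seen in both duplicate runs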;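 further: plate controls were buffer EC0 wells for no effect and acetylcholine ECmax response for full effect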
# Starred values were filed as active, the others as inactive; i = inactive; / = not tested or not shown. In the library only some 2.3% were active in any assay of this set; here they are far more common.
SMILES,TRPC4 block,TRPC4 act,TRPC6 act,TRPC4 PAM,TRPC6 inh,HEK293 MPD ctr-2,HEK293 MPD ctr 2-2,TRPC4/MOR mod,TRPC4/MOR inh 2,TRPC6 block conf,TRPC6 act confirm,others
CCn1cc(Br)c(C(=O)NCc2ccco2)n1,i,i,i,i,-5.82*,i,i,i,i,i,i,
O=C(NCCCN1CCCC1)c1cc2c(Cl)nc3ccccc3c2s1,i,i,i,i,-6.6*,i,i,i,35.0%*,i,i,
Cc1ccc(C)n1-c1nnc(N2CCC(C(=O)NCCCN3CCN(C)CC3)CC2)s1,i,i,i,i,i,/,/,/,/,/,/,
COC(=O)c1sccc1NC(=O)c1ccccc1F,i,i,i,i,-6.29*,i,i,i,i,i,i,
CSc1nc(SCC(=O)NCC2CCCO2)c2c3c(sc2n1)CN(C)CC3 (stereo not given),i,i,i,i,-4.99*,-134.5%*,i,-28.5%*,i,i,i,
CCC(C)[C@H](N)C(=O)NC[C@H]1CC[C@H](C(=O)N[C@@H](Cc2ccccc2)C(=O)O)CC1 (stereo not given in full),i,i,i,i,i,/,/,/,/,/,/,
FC(F)(F)c1cccc(OCCN2CCN(Cc3ccccc3)CC2)c1,i,i,i,i,i,/,/,/,/,/,/,
c1ccc(Cn2c(CNc3nc4ccccc4n3CCN3CCCCC3)nc3ccccc32)cc1,i,i,i,i,-6.65*,/,/,/,/,i,i,TRPC4 sel inh 2=59.0%*;TRPC4 spec=11.1%*;HEK293 MPD ctr 2-1=284.5%*;HEK293 MPD ctr-1=6.9%*
CCCCOC(=O)c1ccc(NC(=O)c2ocnc2C)cc1,i,i,i,i,-6.68*,/,/,/,/,i,i,TRPC4 sel inh 2=i;TRPC4 spec=i;HEK293 MPD ctr 2-1=i;HEK293 MPD ctr-1=i
CCn1c(SC)nnc1C1CCN(CC(=O)Nc2ccccc2N2CCOCC2)CC1,i,i,i,i,-5.38*,i,i,i,i,i,i,
O=C1NC(=O)C(Cc2c[nH]c3ccccc23)N1 (stereo not given),i,i,i,i,i,/,/,/,/,/,/,
CC(=O)Nc1ccc2nc(NS(=O)(=O)c3ccc(C)cc3)sc2c1,i,i,i,i,i,/,/,/,/,/,/,
NCCNc1cc(N2CCCC2)ccc1[N+](=O)[O-],i,i,i,i,-6.33*,-164.5%*,i,-31.0%*,70.0%*,58.0%*,i,
CC(C)c1ccc(NC2CCCN(C(=O)c3cnc4ccccn4c3=O)C2)cc1 (stereo not given),i,i,i,i,-7.03*,/,/,/,/,i,i,TRPC4 sel inh 2=i;TRPC4 spec=i;HEK293 MPD ctr 2-1=i;HEK293 MPD ctr-1=i
Nc1nc(Nc2ccc(Cl)cc2)nc2ccccc12,i,i,i,i,-11.6*,-163.0%*,89.5%*,-36.5%*,88.0%*,84.0%*,i,
CC(C)NCc1cc(Br)ccc1OCc1ccccc1,i,i,12*,i,-7.25*,403.0%*,i,96.0%*,83.0%*,81.0%*,116.5%*,
CN(C)CCNc1c2c(c(C#N)c3nc4ccccc4n13)CCCC2,i,i,i,i,-11.2*,/,/,/,/,72.6%*,i,TRPC4 sel inh 2=59.5%*;TRPC4 spec=-28.1%*;HEK293 MPD ctr 2-1=48.0%*;HEK293 MPD ctr-1=-383.5%*
Cc1ccc(-c2nn(-c3cccc(F)c3)cc2CNCc2cccnc2)o1,i,121*,i,i,-5.66*,i,i,41.0%*,85.0%*,i,i,
CCCCNC(=O)C1CCCN(S(=O)(=O)c2c(C)noc2/C=C/c2cccs2)C1 (stereo not given),i,i,i,i,i,/,/,/,/,/,/,
CCN(CC)CCOc1ccc(/C(=C(\Cl)c2ccccc2)c2ccccc2)cc1,i,i,i,i,i,/,/,/,/,/,/,
O=C1c2cnc3ncnn3c2CC2c3ccccc3CCN12 (stereo not given),i,i,i,i,-4.99*,-105.0%*,i,-19.5%*,i,i,i,
